Screens (PubChem)
esBAF inh: SWI/SNF esBAF complex inhibition | mouse ES cells, Bmi1-luciferase knock-in reporter, 24 h; 100% = twice the neutral-well signal | reporter increase, % at 12.5 µM | AID 602393 | hit rate 2% among 350,000; in the data active means activation above about 40%; inconclusive means no clear call, values can overlap the other calls;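 further: 0% = median of the plate's neutral control wells and 100% = double that signal; a rise in the Bmi1 reporter signal indicates esBAF inhibition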
Casp6 inh: blocks human caspase-6 cleavage activity. purified caspase-6, Z-VEID-R110 cleavage fluorescence. hit rate 0.53% among 350,000. inhibition, % at 12.5 µM;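 active means mean inhibition across replicates at least about 35%, with every replicate also reaching that limit, limit read from the data; inconclusive means only one of the two criteria met; inactive means neither criterion met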;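 further: 0% = median of neutral control wells and 100% = no fluorescence left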
XiGFP reactiv: X-chromosome reactivation activator. activation, % at 7.58 µM. hit rate 0.055% among 360,000. XiGFP mouse fibroblasts, % GFP-positive cells imaging, 3 d; cells co-treated with 5-aza-dC sensitizer; scaled so ellipticine positive control = 100%;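 active means mean normalized replicate activation at least 10% and every replicate at or above 10%; inconclusive means only one of the two criteria met; inactive means mean below 10% and not all replicates reach 10%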;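 further: 0% = median of on-plate neutral control wells and 100% = ellipticine 6 µM median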
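System: 68-5-11 XiGFP fibroblast line | Buffer or medium: DMEM containing 5-aza-dC | Compound: Single point | Times: Compounds 3 days, fix/stain 15 min at room temperature | Benchmarks: Positive control ellipticine, 6 µM final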
Wnt bcat act: activators of Wnt/beta-catenin signaling | Wnt/beta-catenin reporter cell assay, activator, plate reader | activation, % at 9.35 µM | hit rate 1.2% among 300,000; in the data active means activation above about 30%, passing the limit was not always enough; inconclusive means no clear call, values can overlap the other calls;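 further: 0% = neutral control wells and 100% = positive control wells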
NSD2 HMT inh: inhibitors of human histone methyltransferase NSD2; hit rate 0.54% among 310,000; O96028; inhibition, % at 12.5 µM; NSD2 peptide methylation, AlphaScreen, 120 min; in the data active means inhibition above about 50%
Target sequence (O96028 whole entry, looked up): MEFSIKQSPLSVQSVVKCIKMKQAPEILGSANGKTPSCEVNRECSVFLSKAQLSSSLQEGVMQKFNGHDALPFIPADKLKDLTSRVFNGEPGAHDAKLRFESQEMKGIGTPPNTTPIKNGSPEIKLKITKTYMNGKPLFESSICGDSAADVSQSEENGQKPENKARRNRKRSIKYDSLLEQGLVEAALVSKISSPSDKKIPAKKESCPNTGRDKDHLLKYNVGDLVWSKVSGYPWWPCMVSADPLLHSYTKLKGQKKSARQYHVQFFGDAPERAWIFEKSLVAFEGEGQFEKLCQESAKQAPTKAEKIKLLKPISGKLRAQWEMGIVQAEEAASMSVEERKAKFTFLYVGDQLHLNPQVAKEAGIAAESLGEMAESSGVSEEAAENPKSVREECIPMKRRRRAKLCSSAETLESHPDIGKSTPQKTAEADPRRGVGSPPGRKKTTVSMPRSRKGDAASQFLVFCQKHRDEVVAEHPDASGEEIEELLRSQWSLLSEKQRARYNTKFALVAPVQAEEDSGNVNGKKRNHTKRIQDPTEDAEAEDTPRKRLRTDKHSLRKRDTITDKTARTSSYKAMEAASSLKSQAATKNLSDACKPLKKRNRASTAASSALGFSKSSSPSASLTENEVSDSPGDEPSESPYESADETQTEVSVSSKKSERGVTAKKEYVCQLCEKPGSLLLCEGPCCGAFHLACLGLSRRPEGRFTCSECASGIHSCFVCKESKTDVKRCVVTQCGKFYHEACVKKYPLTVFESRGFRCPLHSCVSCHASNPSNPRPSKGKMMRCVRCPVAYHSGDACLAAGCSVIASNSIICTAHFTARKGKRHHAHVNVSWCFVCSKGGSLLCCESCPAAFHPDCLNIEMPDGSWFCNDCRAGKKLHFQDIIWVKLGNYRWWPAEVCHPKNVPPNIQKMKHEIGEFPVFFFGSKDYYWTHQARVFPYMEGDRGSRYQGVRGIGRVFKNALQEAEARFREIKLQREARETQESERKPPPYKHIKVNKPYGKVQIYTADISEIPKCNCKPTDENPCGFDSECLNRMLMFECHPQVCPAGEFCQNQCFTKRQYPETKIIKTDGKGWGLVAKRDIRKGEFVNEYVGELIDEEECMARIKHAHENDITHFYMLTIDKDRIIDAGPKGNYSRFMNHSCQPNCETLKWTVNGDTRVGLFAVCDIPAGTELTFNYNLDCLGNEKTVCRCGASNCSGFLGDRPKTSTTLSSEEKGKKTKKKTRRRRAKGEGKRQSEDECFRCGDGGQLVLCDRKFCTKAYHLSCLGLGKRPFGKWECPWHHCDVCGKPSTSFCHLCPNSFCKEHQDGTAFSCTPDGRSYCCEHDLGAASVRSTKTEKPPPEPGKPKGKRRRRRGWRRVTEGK
MITF act: activators of MITF-driven TRPM1 promoter activity in SK-MEL-5 cells; AID 588334; activation, % at 12.5 µM; hit rate 0.75% among 300,000; SK-MEL-5 TRPM1-promoter luciferase, 24 h; % of positive control, neutral wells = 0;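 active means mean activation of at least 80% with every replicate also reaching 80%; inconclusive means mean reaches 80% but some replicate falls short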;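 further: 0% = neutral control wells and 100% = parthenolide positive control wells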
The depositor's hits bear a star; u = inconclusive; x = no result shown. An excerpt weighted towards active compounds, which were near 3% of everything screened.

SMILES	esBAF inh	Casp6 inh	XiGFP reactiv	Wnt bcat act	NSD2 HMT inh	MITF act
N=c1c2c3c(sc2nc2n1CCCCC2)CCCCC3	48.3*	x	x	x	3.0	69.6
CC(=O)n1nc(-c2ccc(C)cc2)nc1NCc1ccco1	x	-3.2	0.3	11.0	-1.9	104.6*
Cc1cc(C)c(C(=O)c2cccs2)c(C)c1	-8.5	1.6	0.2	-2.1	-2.5	-7.3
C[C@@H]1CN([C@@H](C)CO)C(=O)Cc2cc(NC(=O)Nc3ccc(F)cc3)ccc2O[C@H]1CN(C)C(=O)Nc1ccc2c(c1)OCO2	2.8	0.4	0.5	x	x	x
O=C(Nc1ccc(Cl)c(Cl)c1)N[C@H]1CC[C@H](CCn2cc(C3CCCCC3)nn2)O[C@@H]1CO	11.4	-1.7	-0.1	x	x	x
Cc1cc(NC(=O)c2cccc(F)c2)ncc1NC(=O)c1ccco1	0.2	x	x	36.5*	3.5	70.3
O=C(O)CSc1cc(C(=O)c2ccccc2O)cn2c(=O)c3c(-c4ccccc4)csc3nc12	-10.3	39.5*	-0.2	3.3	x	-10.9
CC(C)C(=O)Nc1cccc(-c2nc3ccccc3o2)c1	41.3*	x	x	x	-1.0	25.8
N/C(=N\O)c1ccc(NC(=O)c2cccs2)cc1	21.9	x	x	40.3*	x	53.3
CN(C)S(=O)(=O)c1ccc(NC(=O)c2ccc(Br)o2)cc1	8.4	x	x	x	-11.0	19.0
O=C(C[C@H]1C=C[C@H](NS(=O)(=O)c2ccc(F)cc2)[C@H](CO)O1)NCCN1CCCCC1	-2.5	0.3	0.6	x	x	x
COC(=O)C1=C(Nc2ccccc2NC(=O)c2ccccc2C(=O)O)CSC1	26.2	6.5	0.1	41.5*	0.5	-5.7
O=C(Nc1cccnc1)c1ccc(-c2ccccc2)cc1	93.0*	-1.7	0.1	-3.6	-2.2	65.2
COc1ccc2c3c([nH]c2c1)[C@H](CO)N(C(=O)NC(C)C)CC31CCN(C(=O)c2cccnc2)CC1	x	1.7	0.3	x	x	x
COc1ccc(C(=O)COC(=O)c2ccccc2O)c(OC)c1	76.4*	-2.1	-0.1	50.3*	1.0	65.0
COc1ccc(/C=N/Nc2ccc(C(=O)O)cc2)c(OC)c1OC	91.4*	-0.9	0.3	12.6	-1.9	123.8*
Cc1cc(=O)c2c(o1)C(=O)c1occc1C2=O	x	91.6*	-0.1	-2.6	138.6*	0.1
CNS(=O)(=O)c1cccc(C(=O)Nc2cccc(Cl)c2)c1	48.2*	x	x	x	-6.9	x
COc1ccc2c3c(n(C)c2c1)[C@H](CO)N(C(=O)Nc1cccc(F)c1)CC31CCN(C)CC1	x	x	0.3	x	x	x
Cc1ccc(Nc2ncccc2C(N)=O)cc1[N+](=O)[O-]	x	-1.7	0.0	70.2*	9.0	91.2*
O=C(Nc1ccc(N2CCCCC2)cc1)c1cncc(Br)c1	9.4	x	x	39.3*	5.9	127.8*
Cc1ccc(C)c(SCC(=O)OCC(=O)c2ccco2)c1	1.7	53.9*	x	-0.9	1.7	3.3
COc1ccc(NC(=O)Nc2ccc3c(c2)[C@H]2C[C@H](CC(=O)N(C)C)O[C@@H](CO)[C@H]2O3)cc1	3.6	1.9	0.1	x	x	x
CC(C)(C)[S@@](=O)N1Cc2cc(C(=O)NCc3ccc4c(c3)OCO4)nc(-c3cccc(-c4ccncc4)c3)c2[C@H]1CCO	6.0	-4.3	0.0	x	x	x
O=C(Nc1cccc2ccccc12)c1ccc(OC(=S)N2CCOCC2)cc1	44.7*	x	x	15.3	-3.9	41.7
SMILES	esBAF inh	Casp6 inh	XiGFP reactiv	Wnt bcat act	NSD2 HMT inh	MITF act
COc1ccc(C2CC(c3ccc4ccccc4c3)=NN2C(=O)CN2CCC(C(N)=O)CC2)cc1 (stereo not drawn)	48.5*	x	0.0	-1.5	6.6	78.4
Nc1c(C(=O)O)sc2nc3c(cc12)CCCC3	x	3.8	0.0	14.9	7.5	x
COc1ccc(/C=C/C(=O)c2ccccn2)cc1	x	13.4	0.1	74.9*	1.1	37.6
CCOC(=O)c1nn(-c2ccc3c(c2)OCCO3)cc1O	0.6	3.3	-0.1	26.7	-6.5	82.4*
COC(=O)C[C@H]1CC[C@H]2[C@@H](COC[C@@H](O)CN2C(=O)Nc2cccc(F)c2)O1	49.8*	0.2	0.2	x	x	x
c1ccc2c(Cn3nnc4ccccc43)cccc2c1	-4.6	x	x	x	-1.0	-10.7
O=[N+]([O-])c1ccccc1C=CC=NN=Cc1ccccc1O	x	-4.1	0.0	70.7*	-7.7	30.9
C[C@@H]1CC=CCCNC(=O)[C@@H](C)N(C)C(=O)c2ccccc2O1 (mixture of isomers)	x	x	0.1	x	x	x
O=C1C=C(c2cc3ccccc3s2)CCC1	73.9*	x	0.0	25.6	x	106.4*
COC(=O)c1ccc(OS(=O)(=O)N(C)C)cc1	48.8*	0.7	0.1	10.4	-3.2	46.2
O=C(O)c1cc(NN=C2CCN(Cc3ccccc3)CC2)ccc1Cl	50.9*	4.2	-0.1	0.8	29.8	28.2
C=C1[C@@H](C)CN[C@@H]1CCO	x	-3.9	-0.2	1.2	x	x
N#CCCn1nnc2ccccc21	-8.1	x	x	x	-4.8	x
COc1ccc(/C=N\NC(=O)c2cc(O)c(O)c(O)c2)cc1COc1ccc(C(=O)OCC(C)C)cc1	1.6	43.5*	0.1	-2.2	9.2	4.7
O=C(Nc1ccc(NC(=O)c2cccs2)cc1)c1ccc(Br)o1	x	x	x	x	x	-4.7
CC(=O)c1cccc(OCc2cc(C(=O)N(C)CCC3CCOCC3)no2)c1	52.4*	-1.5	0.1	21.4	-3.8	62.7
Cc1cc(C)cc(-c2nc(-c3ccncc3)no2)c1	u	-1.2	-0.1	6.8	x	66.9
N#Cc1cccc(NC(=O)CSc2sc3c(O)cc(=O)[nH]c3c2C#N)c1	2.0	34.7	0.0	-1.5	x	5.4
O=C(O)c1ccc(N/N=C/c2ccnc3ccccc23)cc1	x	0.8	0.2	0.9	1.6	79.6
O=C(Nc1ccon1)c1ccc(Cl)s1	25.0	x	x	x	-0.4	0.1
Cc1ccccc1NC(=O)c1cc2ccccn2n1	x	2.5	0.0	59.2*	0.8	62.4
C[C@@H]1CN([C@H](C)CO)C(=O)Cc2cc(NS(=O)(=O)c3cccs3)ccc2O[C@H]1CN(C)Cc1ccc(C(=O)O)cc1	3.9	-1.1	0.0	x	x	x
CCOC(=O)[C@H]1[C@H]2COc3ccc(Cl)cc3[C@@H]2N2C(=O)CN(Cc3ccc(OC)cc3)C(=O)[C@@]12C	-7.1	1.0	0.0	-1.0	x	-1.7
